From ChEMBL document CHEMBL1147705, “Imidazolylpyrimidine based CXCR2 chemokine receptor antagonists” (Bioorg Med Chem Lett, 2006)

Experiments:
[1] = target: T1, C-X-C chemokine receptor type 2 (Homo sapiens, UniProt P25025); assay: Binding affinity to human CXCR2 receptor transfected in CHO cell; assay type: cell-based
T1 sequence (P25025 whole entry): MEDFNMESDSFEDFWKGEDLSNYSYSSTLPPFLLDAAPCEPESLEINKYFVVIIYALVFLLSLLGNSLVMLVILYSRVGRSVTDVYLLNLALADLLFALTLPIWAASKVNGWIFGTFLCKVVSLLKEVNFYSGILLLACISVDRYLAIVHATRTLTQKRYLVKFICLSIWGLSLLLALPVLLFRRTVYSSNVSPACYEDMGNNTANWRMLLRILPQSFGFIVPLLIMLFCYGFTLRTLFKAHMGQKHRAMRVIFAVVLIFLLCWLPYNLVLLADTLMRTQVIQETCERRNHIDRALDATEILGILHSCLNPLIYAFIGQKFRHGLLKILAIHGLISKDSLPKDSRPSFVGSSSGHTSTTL

[2] = Oral bioavailability in rat at […], iv and po; assay type: ADME, organism-based; conditions: in vivo
[3] = Stability in rat liver microsome at 10 uM after 30 min; assay type: ADME; conditions: liver microsomes, read-out: Stability
Summary of the method: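 Compound at 10 µM incubated with rat liver microsomal enzyme (300 nM) for 30 min at 37 °C; percent of parent remaining after 30 min quantified by LC. Values are means of at least two experiments, standard deviation <±30%.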

[4] = Half life in dog at 2 umol/kg, iv and 4 umol/kg, po; assay type: ADME, organism-based, Canis lupus familiaris; conditions: in vivo
[5] = Volume of distribution in rat at 4 umol/kg, iv and po; assay type: ADME, organism-based; conditions: in vivo, read-out: Vdss
Summary of the method: (§1)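 Rats (n = 3) dosed 4 µmol/kg by iv and po routes; plasma pharmacokinetic profile followed after each route to derive the parameters.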

[6] = Cmax in dog at 4 umol/kg, po; assay type: ADME, organism-based, Canis lupus familiaris; set-up: dose 4 umol/kg, route oral; conditions: in vivo
[7] = Clearance in rat at 4 umol/kg, iv and po; assay type: ADME, organism-based; conditions: in vivo; summary of the method: as §1
[8] = Cmax in rat at 4 umol/kg, po; assay type: ADME, organism-based; set-up: dose 4 umol/kg, route oral; conditions: in vivo; summary of the method: as §1
[9] = Volume of distribution in dog at 2 umol/kg, iv and 4 umol/kg, po; assay type: ADME, organism-based, Canis lupus familiaris; conditions: in vivo, read-out: Vdss
[10] = Oral bioavailability in dog at 2 umol/kg, iv and 4 umol/kg, po; assay type: ADME, organism-based, Canis lupus familiaris; conditions: in vivo
[11] = AUC (infinity) in dog at 4 umol/kg, po; assay type: ADME, organism-based, Canis lupus familiaris; set-up: dose 4 umol/kg, route oral, time infinity; conditions: plasma
[12] = AUC (infinity) in rat at 4 umol/kg, po; assay type: ADME, organism-based; set-up: dose 4 umol/kg, route oral, time infinity; conditions: plasma; summary of the method: as §1
[13] = Half life in rat at 4 umol/kg, iv and po; assay type: ADME, organism-based; conditions: in vivo; summary of the method: as §1
[14] = Clearance in dog at 2 umol/kg, iv and 4 umol/kg, po; assay type: ADME, organism-based, Canis lupus familiaris; conditions: in vivo

SMILES | Ki [1] | remaining at 0.5 h, 10 µM [3] | other results
CCOCCCNC(=O)[C@H](CC(C)C)Nc1cc(CC)nc(-n2cnc(-c3ccc(OC(F)(F)F)cc3)c2)n1 | 0.057 µM | 77% | bioavailability [2]: 18%
CCCCc1cc(N[C@@H](CC(C)C)C(=O)NCCCOCC)nc(-n2cnc(-c3ccc(OC(F)(F)F)cc3)c2)n1 | 0.017 µM | 66% | bioavailability [2]: 7%
CCCCc1cc(N[C@@H](CC(C)C)C(=O)NCCCOCC)nc(-n2cnc(-c3ccccc3)c2)n1 | 0.1 µM | 2% | 
CCCCc1cc(N[C@@H](CC(C)C)C(=O)NCCCOCC)nc(-n2cnc(-c3ccc(C(F)(F)F)cc3)c2)n1 | 0.014 µM | 80% | 
CCCCc1cc(N[C@@H](CC(C)C)C(=O)NCCCOCC)nc(-n2ccnc2C)n1 | > 10 µM | 27% | 
CCCCc1cc(N[C@@H](CC(C)C)C(=O)NCCCOCC)nc(-n2cnc(C)c2)n1 | 0.09 µM | 25% | 
CCCCc1cc(N[C@@H](CC(C)C)C(=O)NCCCOCC)nc(-n2cnc(-c3ccc([N+](=O)[O-])cc3)c2)n1 | 0.16 µM | 48% | 
CCCCc1cc(N[C@@H](CC(C)C)C(=O)NCCCOCC)nc(-n2cnc(-c3ccc(C#N)cc3)c2)n1 | 0.043 µM | 50% | 
CCCCc1cc(N[C@@H](CC(C)C)C(=O)NCCCOCC)nc(-n2cnc(-c3ccc(N)cc3)c2)n1 | 0.6 µM |  | 
CCCCc1cc(N[C@@H](CC(C)C)C(=O)NCCCOCC)nc(-n2cncn2)n1 | > 10 µM | 30% | 
CCCCc1cc(N[C@@H](CC(C)C)C(=O)NCCCOCC)nc(-n2cnc(-c3ccc(Cl)cc3)c2)n1 | 0.027 µM | 54% | 
CCCCc1cc(N[C@@H](CC(C)C)C(=O)NCCCOCC)nc(-n2cnc(-c3ccc(F)cc3)c2)n1 | 0.037 µM | 20% | 
CCCCCCCCSc1cc(N[C@@H](CC(C)C)C(=O)NCCCOCC)nc(-n2ccnc2)n1 | 0.06 µM | 26% | 
CCCCc1cc(N[C@@H](CC(C)C)C(=O)NCCCOCC)nc(-n2cnc(-c3ccc(OC)cc3)c2)n1 | 0.042 µM | 30% | 
CCCc1cc(N[C@@H](CC(C)C)C(=O)NCCCOCC)nc(-n2cnc(-c3cccc(OC(F)(F)F)c3)c2)n1 | 0.035 µM | 55% | bioavailability [2]: 7%
CCOCCCNC(=O)[C@H](CC(C)C)Nc1ccnc(-n2cnc(-c3ccc(OC(F)(F)F)cc3)c2)n1 | 0.2 µM | 5% | bioavailability [2]: 4%
CCCCCCCCc1cc(N[C@@H](CC(C)C)C(=O)NCCCOCC)nc(-n2ccnc2)n1 | 0.12 µM | 36% | 
CCCCc1cc(N[C@@H](CC(C)C)C(=O)NCCCOCC)nc(-c2ccncc2)n1 | > 5 µM | 52% | 
CCOCCCNC(=O)[C@H](CC(C)C)Nc1cc(C(C)(C)C)nc(-n2ccnc2)n1 | 6 µM | 83% | 
CCCc1cc(N[C@@H](CC(C)C)C(=O)NCCCOCC)nc(-n2cnc(-c3ccccc3OC(F)(F)F)c2)n1 | 0.05 µM | 13% | bioavailability [2]: 5%
CCCCCCc1cc(N[C@@H](CC(C)C)C(=O)NCCCOCC)nc(-n2ccnc2)n1 | 0.29 µM | 50% | 
CCOCCCNC(=O)[C@H](CC(C)C)Nc1cc(C)nc(-n2cnc(-c3ccc(OC(F)(F)F)cc3)c2)n1 | 0.044 µM | 67% | bioavailability [2]: 22%
CCCc1cc(N[C@@H](CC(C)C)C(=O)NCCCOCC)nc(-n2cnc(-c3ccc(OC(F)(F)F)cc3)c2)n1 | 0.025 µM | 74% | half-life [4]: 1.1 h; Vd [5]: 1.99 L/kg; bioavailability [2]: 33%; Cmax [6]: 0.3 µM; clearance [7]: 0.59 L/h/kg; Cmax [8]: 0.66 µM; Vd [9]: 2.79 L/kg; bioavailability [10]: 25%; AUC(0-inf) [11]: 1390 nM·h; AUC(0-inf) [12]: 2430 nM·h; half-life [13]: 2.7 h; clearance [14]: 0.723 L/h/kg
CCCCc1cc(N[C@@H](CC(C)C)C(=O)NCCCOCC)nc(-n2cnc(-c3ccc(C)cc3)c2)n1 | 0.04 µM | 35% | 
CCCCc1cc(N[C@@H](CC(C)C)C(=O)NCCCOCC)nc(-n2cnc(C(C)(C)C)c2)n1 | 0.085 µM | 13% | 
CCCCc1cc(N[C@@H](CC(C)C)C(=O)NCCCOCC)nc(-n2ccnc2)n1 | 1.7 µM | 68% | 
CCCCc1cc(N[C@@H](CC(C)C)C(=O)NCCCOCC)nc(-n2cnc(-c3ccc(O)cc3)c2)n1 | 0.032 µM | 65% | 
CCCCc1cc(N[C@@H](CC(C)C)C(=O)NCCCOCC)nc(-c2cccnc2)n1 | 0.75 µM | 36% | 
